Calls of active or inactive are those of the source. No cut-off for these calls is given here. Non-standard residues stand in square brackets, D forms with d. Residues, ends and D or L forms follow the SMILES beside them. NMeR = CN[C@@H](CCCNC(=N)N)C(=O)O; NMeF = CN[C@@H](Cc1ccccc1)C(=O)O; NMeI = CC[C@H](C)[C@H](NC)C(=O)O; NMeD = CN[C@@H](CC(=O)O)C(=O)O; NMeL = CN[C@@H](CC(C)C)C(=O)O; NMeS = CN[C@@H](CO)C(=O)O
How the values were obtained:
[1] = system: Streptococcus pneumoniae TIGR4; assay: Agonist activity at ComD2 receptor in Streptococcus pneumoniae TIGR4 harboring pcomX/lacZ reporter gene at 10 uM incubated for 30 mins by ONPG based beta-galactosidase assay relative to native CSP2
Procedure, shortened: (§1)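 Single-dose screen of synthetic peptide at 10 μM in wild-type reporter strains (D39 for ComD1, TIGR4 for ComD2) producing their own CSP and carrying lacZ under the comX promoter. β-gal activity in Miller units normalized to native CSP (CSP1 or CSP2, 100%); DMSO 0%. Triplicates over three separate trials.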

[2] = Agonist activity at ComD1 receptor in Streptococcus pneumoniae D39 harboring pcomX/lacZ reporter gene incubated for 30 mins by ONPG based beta-galactosidase assay
Procedure, shortened: (§2)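 Dose-response in wild-type lacZ reporter strains (comX promoter; D39 for ComD1, TIGR4 for ComD2) producing native CSP. Peptides tested over a range of concentrations. β-gal read-out (Miller units) normalized to native CSP. EC50 reported with 95% confidence interval.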

[3] = system: Streptococcus pneumoniae D39; assay: Agonist activity at ComD1 receptor in Streptococcus pneumoniae D39 harboring pcomX/lacZ reporter gene at 10 uM incubated for 30 mins by ONPG based beta-galactosidase assay relative to native CSP1; procedure, shortened: as §1
[4] = Agonist activity at ComD2 receptor in Streptococcus pneumoniae TIGR4 harboring pcomX/lacZ reporter gene incubated for 30 mins by ONPG based beta-galactosidase assay; procedure, shortened: as §2
[5] = Metabolic stability in aqueous ammonium carbonate solution assessed as trypsin/chymotrypsin (unknown origin)-mediated drug degradation by measuring half life at 0.05 ug/ml incubated in shaking conditions in presence of trypsin/chymotrpsin and measured for 48 hrs by RP-HPLC analysis; type: ADME; settings: human
[6] = Antagonist activity at ComD1 receptor in Streptococcus pneumoniae D39 harboring pcomX/lacZ reporter gene assessed as inhibiton of CSP1-stimulated maximum signal preincubated for 30 mins followed by 50 nM CSP1 addition by ONPG based beta-galactosidase assay
Procedure, shortened: (§3)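 Comx-lacZ β-gal reporter inhibition in D39 (ComD1, CSP1 50 nM) or TIGR4 (ComD2, CSP2 250 nM). Peptides tested over a range of concentrations against the stimulating CSP. Miller units normalized to CSP alone. IC50 given with 95% confidence interval.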

[7] = Metabolic stability in human plasma at 0.33 mM measured for 3 hrs by RP-HPLC analysis; type: ADME, cell-free; settings: 330 µM
[8] = Antagonist activity at ComD2 receptor in Streptococcus pneumoniae TIGR4 harboring pcomX/lacZ reporter gene assessed as inhibition of CSP2-stimulated maximum signal preincubated for 30 mins followed by 250 nM native CSP2 addition by ONPG based beta-galactosidase assay; procedure, shortened: as §3
[9] = Metabolic stability in human plasma assessed as half-life at 0.33 mM measured for 3 hrs by RP-HPLC analysis; type: ADME, cell-free
[10] = Solubility of the compound in ammonium carbonate solution at pH 8; type: physicochemical; settings: buffer
[11] = system: Streptococcus pneumoniae D39; assay: Antagonist activity at ComD1 receptor in Streptococcus pneumoniae D39 harboring pcomX/lacZ reporter gene assessed as inhibiton of CSP1-stimulated maximum signal at 10 uM preincubated for 30 mins followed by 50 nM CSP1 addition by ONPG based beta-galactosidase assay relative to native CSP1
Procedure, shortened: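 Inhibition screen: peptides at 10 μM against CSP1 50 nM (D39, ComD1) or CSP2 250 nM (TIGR4, ComD2), in comX-lacZ reporter strains. β-gal Miller units normalized to CSP alone (100%) and DMSO (0%). Triplicates over three separate trials.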

| Compound | Activity [1] | EC50 [2] | Activity [3] | EC50 [4] | half-life at 0.05 ug/ml [5] | other results |
| --- | --- | --- | --- | --- | --- | --- |
| CC[C@H](C)[C@H](NC(=O)[C@H](Cc1ccccc1)NC(=O)[C@H](CC(=O)O)NC(=O)[C@H](CCCNC(=N)N)NC(=O)[C@H](Cc1ccccc1)N(C)C(=O)[C@H](Cc1ccccc1)NC(=O)[C@H](CCCCN)NC(=O)[C@H](CO)NC(=O)[C@H](CC(C)C)NC(=O)[C@H](CCCNC(=N)N)NC(=O)[C@H](CCSC)NC(=O)[C@@H](N)CCC(=O)O)C(=O)N[C@@H](CC(C)C)C(=O)N[C@@H](CCC(N)=O)C(=O)N[C@@H](CCCNC(=N)N)C(=O)O (H-EMRLSKF[NMeF]RDFILQR-OH) | inactive | > 1000 nM | > 75% |  |  |  |
| CC[C@H](C)[C@H](NC(=O)[C@H](Cc1ccccc1)NC(=O)[C@H](CC(=O)O)NC(=O)[C@H](CCCNC(=N)N)NC(=O)[C@H](Cc1ccccc1)NC(=O)[C@H](Cc1ccccc1)NC(=O)[C@H](CCCCN)NC(=O)[C@H](CO)NC(=O)[C@H](CC(C)C)NC(=O)[C@H](CCCNC(=N)N)NC(=O)[C@H](CCSC)NC(=O)[C@@H](N)CCC(=O)O)C(=O)N[C@@H](CC(C)C)C(=O)N[C@@H](CCC(N)=O)C(=O)N(C)[C@@H](CCCNC(=N)N)C(=O)O (H-EMRLSKFFRDFILQ[NMeR]-OH) | > 75% | 130 nM | > 75% | > 1000 nM |  |  |
| CC[C@H](C)[C@H](NC(=O)[C@H](Cc1ccccc1)NC(=O)[C@H](CC(=O)O)NC(=O)[C@H](CCCNC(=N)N)NC(=O)[C@H](Cc1ccccc1)NC(=O)[C@H](Cc1ccccc1)NC(=O)[C@H](CCCCN)N(C)C(=O)[C@H](CO)NC(=O)[C@H](CC(C)C)NC(=O)[C@H](CCCNC(=N)N)NC(=O)[C@H](CCSC)NC(=O)[C@H](C)N)C(=O)N[C@@H](CC(C)C)C(=O)N[C@@H](CCC(N)=O)C(=O)N[C@@H](CCCNC(=N)N)C(=O)N[C@@H](CCCCN)C(=O)N[C@@H](CCCCN)C(=O)O |  |  |  |  | 2 h | IC50 [6]: 48 nM; Stability [7]: Unstable |
| CC[C@H](C)[C@H](NC(=O)[C@H](Cc1ccccc1)NC(=O)[C@H](CC(=O)O)N(C)C(=O)[C@H](CCCNC(=N)N)NC(=O)[C@H](Cc1ccccc1)NC(=O)[C@H](Cc1ccccc1)NC(=O)[C@H](CCCCN)NC(=O)[C@H](CO)NC(=O)[C@H](CC(C)C)NC(=O)[C@H](CCCNC(=N)N)NC(=O)[C@H](CCSC)NC(=O)[C@@H](N)CCC(=O)O)C(=O)N[C@@H](CC(C)C)C(=O)N[C@@H](CCC(N)=O)C(=O)N[C@@H](CCCNC(=N)N)C(=O)O (H-EMRLSKFFR[NMeD]FILQR-OH) | > 75% | > 1000 nM | inactive | > 1000 nM |  |  |
| CC[C@H](C)[C@H](NC(=O)[C@H](Cc1ccccc1)NC(=O)[C@H](CC(=O)O)NC(=O)[C@H](CCCNC(=N)N)NC(=O)[C@H](Cc1ccccc1)NC(=O)[C@H](Cc1ccccc1)NC(=O)[C@H](CCCCN)NC(=O)[C@H](CO)NC(=O)[C@H](CC(C)C)N(C)C(=O)[C@H](CCCNC(=N)N)NC(=O)[C@H](CCSC)NC(=O)[C@@H](N)CCC(=O)O)C(=O)N[C@@H](CC(C)C)C(=O)N[C@@H](CCC(N)=O)C(=O)N[C@@H](CCCNC(=N)N)C(=O)O (H-EMR[NMeL]SKFFRDFILQR-OH) | inactive | 280 nM | > 75% |  |  |  |
| CC[C@H](C)[C@H](NC(=O)[C@H](CCCNC(=N)N)NC(=O)[C@H](CCSC)NC(=O)[C@H](C)N)C(=O)N[C@@H](CO)C(=O)N[C@@H](CCCNC(=N)N)C(=O)N[C@H](C(=O)N[C@H](C(=O)N[C@@H](CC(C)C)C(=O)N[C@H](CC(=O)O)C(=O)N[C@@H](Cc1ccccc1)C(=O)N[C@@H](CC(C)C)C(=O)N(C)[C@@H](Cc1ccccc1)C(=O)N[C@@H](CC(C)C)C(=O)N[C@@H](CCCNC(=N)N)C(=O)N[C@@H](CCCCN)C(=O)N[C@@H](CCCCN)C(=O)O)[C@@H](C)CC)[C@@H](C)CC |  |  |  |  | 4 h | IC50 [6]: > 1000 nM; IC50 [8]: 64 nM; Stability [7]: Unstable |
| CC[C@H](C)[C@H](NC(=O)[C@H](Cc1ccccc1)NC(=O)[C@H](CC(=O)O)NC(=O)[C@H](CCCNC(=N)N)NC(=O)[C@H](Cc1ccccc1)NC(=O)[C@H](Cc1ccccc1)NC(=O)[C@H](CCCCN)NC(=O)[C@H](CO)NC(=O)[C@H](CC(C)C)NC(=O)[C@H](CCCNC(=N)N)NC(=O)[C@H](CCSC)NC(=O)[C@H](C)N)C(=O)N[C@@H](CC(C)C)C(=O)N(C)[C@@H](CCC(N)=O)C(=O)N[C@@H](CCCNC(=N)N)C(=O)N[C@@H](CCCCN)C(=O)N[C@@H](CCCCN)C(=O)O |  |  |  |  | 6 h | IC50 [6]: 370 nM; Stability [7]: Stable |
| CC[C@H](C)[C@H](NC(=O)[C@H](Cc1ccccc1)NC(=O)[C@H](CC(=O)O)NC(=O)[C@H](CCCNC(=N)N)NC(=O)[C@H](Cc1ccccc1)NC(=O)[C@H](Cc1ccccc1)N(C)C(=O)[C@H](CCCCN)NC(=O)[C@H](CO)NC(=O)[C@H](CC(C)C)NC(=O)[C@H](CCCNC(=N)N)NC(=O)[C@H](CCSC)NC(=O)[C@@H](N)CCC(=O)O)C(=O)N[C@@H](CC(C)C)C(=O)N[C@@H](CCC(N)=O)C(=O)N[C@@H](CCCNC(=N)N)C(=O)O (H-EMRLSK[NMeF]FRDFILQR-OH) | inactive | 280 nM | > 75% |  | > 48 h | half-life at 330 µM [9]: < 0.5 h |
| CC[C@H](C)[C@H](NC(=O)[C@H](Cc1ccccc1)NC(=O)[C@H](CC(=O)O)NC(=O)[C@H](CCCNC(=N)N)NC(=O)[C@H](Cc1ccccc1)NC(=O)[C@H](Cc1ccccc1)NC(=O)[C@H](CCCCN)NC(=O)[C@H](CO)N(C)C(=O)[C@H](CC(C)C)NC(=O)[C@H](CCCNC(=N)N)NC(=O)[C@H](CCSC)NC(=O)[C@@H](N)CCC(=O)O)C(=O)N[C@@H](CC(C)C)C(=O)N[C@@H](CCC(N)=O)C(=O)N[C@@H](CCCNC(=N)N)C(=O)O (H-EMRL[NMeS]KFFRDFILQR-OH) | > 75% | 280 nM | > 75% | > 1000 nM |  |  |
| CC[C@H](C)[C@H](NC(=O)[C@H](CCCNC(=N)N)NC(=O)[C@H](CCSC)NC(=O)[C@@H](N)CCC(=O)O)C(=O)N[C@@H](CO)C(=O)N[C@@H](CCCNC(=N)N)C(=O)N(C)[C@H](C(=O)N[C@H](C(=O)N[C@@H](CC(C)C)C(=O)N[C@@H](CC(=O)O)C(=O)N[C@@H](Cc1ccccc1)C(=O)N[C@@H](CC(C)C)C(=O)N[C@@H](Cc1ccccc1)C(=O)O)[C@@H](C)CC)[C@@H](C)CC (H-EMRISR[NMeI]ILDFLF-OH) | > 75% |  | inactive | > 1000 nM |  | solubility [10]: Insoluble; inhibition [11]: inactive |
| CC[C@H](C)[C@H](NC(=O)[C@H](Cc1ccccc1)NC(=O)[C@H](CC(=O)O)NC(=O)[C@H](CCCNC(=N)N)NC(=O)[C@H](Cc1ccccc1)NC(=O)[C@H](Cc1ccccc1)NC(=O)[C@H](CCCCN)N(C)C(=O)[C@H](CO)NC(=O)[C@H](CC(C)C)NC(=O)[C@H](CCCNC(=N)N)NC(=O)[C@H](CCSC)NC(=O)[C@H](C)N)C(=O)N[C@@H](CC(C)C)C(=O)N(C)[C@@H](CCC(N)=O)C(=O)N[C@@H](CCCNC(=N)N)C(=O)N[C@@H](CCCCN)C(=O)N[C@@H](CCCCN)C(=O)O |  |  |  |  | 6 h | IC50 [6]: 360 nM; Stability [7]: Unstable |
| H-EMRLSKFFRDFILQR-OH |  | 8.1 nM |  | > 1000 nM | 4 h |  |
| CC[C@H](C)[C@H](NC(=O)[C@H](Cc1ccccc1)NC(=O)[C@H](CC(=O)O)NC(=O)[C@H](CCCNC(=N)N)NC(=O)[C@H](Cc1ccccc1)NC(=O)[C@H](Cc1ccccc1)NC(=O)[C@H](CCCCN)NC(=O)[C@H](CO)NC(=O)[C@H](CC(C)C)NC(=O)[C@H](CCCNC(=N)N)NC(=O)[C@H](CCSC)NC(=O)[C@@H](N)CCC(=O)O)C(=O)N(C)[C@@H](CC(C)C)C(=O)N[C@@H](CCC(N)=O)C(=O)N[C@@H](CCCNC(=N)N)C(=O)O (H-EMRLSKFFRDFI[NMeL]QR-OH) | inactive | > 1000 nM | inactive |  |  |  |
| CC[C@H](C)[C@H](NC(=O)[C@H](CCCNC(=N)N)NC(=O)[C@H](CCSC)NC(=O)[C@@H](N)CCC(=O)O)C(=O)N[C@@H](CO)C(=O)N(C)[C@@H](CCCNC(=N)N)C(=O)N[C@H](C(=O)N[C@H](C(=O)N[C@@H](CC(C)C)C(=O)N[C@@H](CC(=O)O)C(=O)N[C@@H](Cc1ccccc1)C(=O)N[C@@H](CC(C)C)C(=O)N[C@@H](Cc1ccccc1)C(=O)O)[C@@H](C)CC)[C@@H](C)CC (H-EMRIS[NMeR]IILDFLF-OH) | > 75% |  | inactive | 560 nM |  | solubility [10]: Insoluble; inhibition [11]: inactive |
